ChEMBL document CHEMBL1125607, “Novel gonadotropin-releasing hormone antagonists: peptides incorporating modified N omega-cyanoguanidino moieties” (J Med Chem, 1991)
In brackets after ≈: the same amount, converted by molar mass. One block for each compound: values may come before it. Activity calls are given as the source filed them. The rule behind the calls is not given here.

Tests used:
[1] = target: T1, Gonadotropin-releasing hormone receptor (Rattus norvegicus, UniProt P30969); assay: In vitro binding affinity of Gonadotropin-releasing hormone antagonist was measured in rat pituitary cell membranes; design: species or system Pituitary gland cell, Membrane
T1 sequence (P30969 whole entry): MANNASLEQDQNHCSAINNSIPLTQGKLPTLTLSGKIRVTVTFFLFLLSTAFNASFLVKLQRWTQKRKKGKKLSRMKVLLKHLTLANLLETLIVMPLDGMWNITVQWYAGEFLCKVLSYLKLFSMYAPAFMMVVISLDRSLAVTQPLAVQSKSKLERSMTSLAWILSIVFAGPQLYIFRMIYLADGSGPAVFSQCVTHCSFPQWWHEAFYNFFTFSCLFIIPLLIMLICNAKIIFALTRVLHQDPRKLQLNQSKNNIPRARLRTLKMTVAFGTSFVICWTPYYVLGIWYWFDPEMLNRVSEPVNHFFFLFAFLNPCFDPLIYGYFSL
Procedure, shortened: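 Displacement binding on pituitary cell membranes with [DAla6,NMe-Leu7,Pro9-NHEt]GnRH as standard; analogue KD values calculated from potencies relative to that standard derived from displacement data.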

[2] = test system: Rattus norvegicus; assay: Potency (2.5 mg/rat) using anti-ovulatory assay, expressed as rat ovulating/total number of treated rats measured after sc administration; 5/6; format: functional, organism-based
[3] = target: Gonadotropin-releasing hormone receptor (Rattus norvegicus) (UniProt P30969); assay: Antagonist potency at GnRH receptor relative to a standard ([Ac-delta3Pro, DFpa2, DTrp3,6]GnRH).
[4] = test system: Rattus norvegicus; assay: Potency (5 mg/rat) using anti-ovulatory assay, expressed as rat ovulating/total number of treated rats measured after sc administration; 1/6; format: functional, organism-based
[5] = species on record: Rattus norvegicus; assay: In vitro histamine release by rat mast cells.; conditions: read-out: ED50 (the source's name)
[6] = test system: Rattus norvegicus; assay: Potency (5 mg/rat) using anti-ovulatory assay, expressed as rat ovulating/total number of treated rats measured after sc administration; 2/5; format: functional, organism-based
[7] = test system: Rattus norvegicus; assay: Potency (10 mg/rat) using anti-ovulatory assay, expressed as rat ovulating/total number of treated rats measured after sc administration; 0/6; format: functional, organism-based
[8] = test system: Rattus norvegicus; assay: Potency (2.5 mg/rat) using anti-ovulatory assay, expressed as rat ovulating/total number of treated rats measured after sc administration; 7/7; format: functional, organism-based
[9] = test system: Rattus norvegicus; assay: Potency (5 mg/rat) using anti-ovulatory assay, expressed as rat ovulating/total number of treated rats measured after sc administration; 0/7; format: functional, organism-based
[10] = test system: Rattus norvegicus; assay: Potency (2.5 mg/rat) using anti-ovulatory assay, expressed as rat ovulating/total number of treated rats measured after sc administration; 1/8; format: functional, organism-based
[11] = test system: Rattus norvegicus; assay: Potency (1 mg/rat) using anti-ovulatory assay, expressed as rat ovulating/total number of treated rats measured after sc administration; 6/6; format: functional, organism-based
[12] = test system: Rattus norvegicus; assay: Potency (2.5 mg/rat) using anti-ovulatory assay, expressed as rat ovulating/total number of treated rats measured after sc administration; 2/9; format: functional, organism-based
[13] = test system: Rattus norvegicus; assay: Potency (10 mg/rat) using anti-ovulatory assay, expressed as rat ovulating/total number of treated rats measured after sc administration; 4/4; format: functional, organism-based
[14] = test system: Rattus norvegicus; assay: Potency (1 mg/rat) using anti-ovulatory assay, expressed as rat ovulating/total number of treated rats measured after sc administration; 5/8; format: functional, organism-based
[15] = test system: Rattus norvegicus; assay: Potency (2.5 mg/rat) using anti-ovulatory assay, expressed as rat ovulating/total number of treated rats measured after sc administration; 0/8; format: functional, organism-based
[16] = test system: Rattus norvegicus; assay: Potency (2.5 mg/rat) using anti-ovulatory assay, expressed as rat ovulating/total number of treated rats measured after sc administration; 7/9; format: functional, organism-based
[17] = test system: Rattus norvegicus; assay: Potency (0.5 mg/rat) using anti-ovulatory assay, expressed as rat ovulating/total number of treated rats measured after sc administration; 7/7; format: functional, organism-based
[18] = test system: Rattus norvegicus; assay: Potency (1 mg/rat) using anti-ovulatory assay, expressed as rat ovulating/total number of treated rats measured after sc administration; 2/8; format: functional, organism-based
[19] = test system: Rattus norvegicus; assay: Potency (2.5 mg/rat) using anti-ovulatory assay, expressed as rat ovulating/total number of treated rats measured after sc administration; 5/9; format: functional, organism-based

Kd ([1]; pituitary gland cell): 1 nM | Relative potency [3]: 1.2 | EC50 [5]: 3.5 µg/mL (≈ 2.59 µM)
Structure (SMILES): CCCC/N=C(\NC#N)NCCCC[C@H](NC(=O)[C@H](CC(C)C)NC(=O)[C@@H](CCCN=C(N)N)NC(=O)[C@H](Cc1ccc(O)cc1)NC(=O)[C@H](CO)NC(=O)[C@@H](Cc1cccnc1)NC(=O)[C@H](Cc1c[nH]cn1)NC(=O)[C@@H]1CCC(=O)N1)C(=O)N1CCC[C@H]1C(=O)N[C@H](C)C(N)=O
Activity [2]: inactive | Activity [4]: Active

Relative potency [3]: 0.3 | EC50 [5]: 9.5 µg/mL (≈ 7.12 µM)
Structure (SMILES): CC(C)C[C@H](NC(=O)[C@@H](CCCN=C(N)N)NC(=O)[C@H](Cc1ccc(O)cc1)NC(=O)[C@H](CO)NC(=O)[C@@H](CCCCNc1n[nH]c(N)n1)NC(=O)[C@H](Cc1c[nH]cn1)NC(=O)[C@@H]1CCC(=O)N1)C(=O)N[C@@H](CCCCNC(C)C)C(=O)N1CCC[C@H]1C(=O)N[C@H](C)C(N)=O
Activity [6]: Weak activity | Activity [7]: Active

Kd [1]: 0.11 nM
Structure (SMILES): CCCC/N=C(/NCCCC[C@H](NC(=O)[C@H](CC(C)C)NC(=O)[C@@H](CCCCNC(=O)c1cccnc1)NC(=O)[C@H](CCCCNC(=O)c1cccnc1)NC(=O)[C@H](CO)NC(=O)[C@H](Cc1c[nH]c2ccccc12)NC(=O)[C@H](Cc1c[nH]cn1)NC(=O)[C@@H]1CCC(=O)N1)C(=O)N1CCC[C@H]1C(=O)N[C@H](C)C(N)=O)NC(N)=O
Activity [8]: inactive | Activity [9]: Active

Relative potency [3]: 0.6
Structure (SMILES): CC(C)C[C@H](NC(=O)[C@@H](CCCCNc1n[nH]c(N)n1)NC(=O)[C@H](Cc1ccc(O)cc1)NC(=O)[C@H](CO)NC(=O)[C@H](CCCCNc1n[nH]c(N)n1)NC(=O)[C@H](Cc1c[nH]cn1)NC(=O)[C@@H]1CCC(=O)N1)C(=O)N[C@@H](CCCCNC(C)C)C(=O)N1CCC[C@H]1C(=O)N[C@H](C)C(N)=O
Activity [10]: Active | Activity [11]: inactive

Kd [1]: 0.41 nM | Relative potency [3]: 0.9
Structure (SMILES): CC(C)C[C@H](NC(=O)[C@@H](CCC/N=C(\NC#N)NCc1ccccn1)NC(=O)[C@H](CCC/N=C(\NC#N)NCc1ccccn1)NC(=O)[C@H](CO)NC(=O)[C@H](Cc1c[nH]c2ccccc12)NC(=O)[C@H](Cc1c[nH]cn1)NC(=O)[C@@H]1CCC(=O)N1)C(=O)N[C@@H](CCCCNC(C)C)C(=O)N1CCC[C@H]1C(=O)N[C@H](C)C(N)=O
Activity [12]: Active

Relative potency [3]: 0.06
Structure (SMILES): CC(C)C[C@H](NC(=O)[C@@H](Cc1cccnc1)NC(=O)[C@H](Cc1ccc(O)cc1)NC(=O)[C@H](CO)NC(=O)[C@H](Cc1ccc(Nc2n[nH]c(N)n2)cc1)NC(=O)[C@H](Cc1c[nH]cn1)NC(=O)[C@@H]1CCC(=O)N1)C(=O)N[C@@H](CCCCNC(C)C)C(=O)N1CCC[C@H]1C(=O)N[C@H](C)C(N)=O
Activity [13]: inactive

Kd [1]: 2.1 nM | Relative potency [3]: 1
Structure (SMILES): CCCC/N=C(\NC#N)NCCC[C@H](NC(=O)[C@H](CO)NC(=O)[C@H](Cc1c[nH]c2ccccc12)NC(=O)[C@H](Cc1c[nH]cn1)NC(=O)[C@@H]1CCC(=O)N1)C(=O)N[C@H](CCCN/C(=N/CCCC)NC#N)C(=O)N[C@@H](CC(C)C)C(=O)N[C@@H](CCCCNC(C)C)C(=O)N1CCC[C@H]1C(=O)N[C@H](C)C(N)=O
Activity [14]: Weak activity | Activity [15]: Active

Relative potency [3]: 0.42
Structure (SMILES): CC(C)C[C@H](NC(=O)[C@@H](CCCC/N=C(\NC#N)NC1CCCCC1)NC(=O)[C@H](CCCC/N=C(\NC#N)NC1CCCCC1)NC(=O)[C@H](CO)NC(=O)[C@H](Cc1c[nH]c2ccccc12)NC(=O)[C@H](Cc1c[nH]cn1)NC(=O)[C@@H]1CCC(=O)N1)C(=O)N[C@@H](CCCCNC(C)C)C(=O)N1CCC[C@H]1C(=O)N[C@H](C)C(N)=O
Activity [16]: inactive

Kd [1]: 1.2 nM | Relative potency [3]: 1.4 | EC50 [5]: 6 µg/mL (≈ 4.36 µM)
Structure (SMILES): CCCC/N=C(\NC#N)NCCCC[C@@H](NC(=O)[C@H](Cc1c[nH]cn1)NC(=O)[C@@H]1CCC(=O)N1)C(=O)N[C@@H](CO)C(=O)N[C@@H](Cc1ccc(O)cc1)C(=O)N[C@H](CCCN=C(N)N)C(=O)N[C@@H](CC(C)C)C(=O)N[C@@H](CCCCNC(C)C)C(=O)N1CCC[C@H]1C(=O)N[C@H](C)C(N)=O
Activity [17]: inactive | Activity [18]: Active

Relative potency [3]: 1.4
Structure (SMILES): CCCC/N=C(\NC#N)NCCCC[C@H](NC(=O)[C@H](Cc1c[nH]cn1)NC(=O)[C@@H]1CCC(=O)N1)C(=O)N[C@@H](CO)C(=O)N[C@@H](Cc1ccc(O)cc1)C(=O)N[C@H](CCCCN/C(=N/CCCC)NC#N)C(=O)N[C@@H](CC(C)C)C(=O)N[C@@H](CCCCNC(C)C)C(=O)N1CCC[C@H]1C(=O)N[C@H](C)C(N)=O
Activity [19]: Weak activity
